{"source": "ChEMBL document CHEMBL3868636", "about": "“New glutathione peroxidase mimetics-Insights into antioxidant and cytotoxic activity” (Bioorg Med Chem, 2017)", "key": {"[1]": {"assay": "Antioxidant activity assessed as H2O2 scavenging by measuring remaining dithiothreitol level at 0.1 equivalent after 3 mins by 1H NMR spectroscopy relative to control", "assay_type": "functional", "outline": "(§1)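 Dithiothreitol oxidation by 30% H2O2 (3.0 eq) in CD3OD, catalysed by Se compound at 0.1 equiv. 1H NMR spectra taken right after H2O2 addition and then at set intervals. Remaining substrate derived from changes in signal integration.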"}, "[2]": {"assay": "Cytotoxicity against human MCF7 cells assessed as reduction in cell viability measured after 24 hrs by MTT assay", "assay_type": "functional, cell-based", "settings": "MCF7, 24 h", "outline": "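MCF-7 cells grown in MEM with glutamine, non-essential amino acids, gentamycin and 10% heat-inactivated FBS at 37°C, 5% CO2. Seeded at 10^4 cells/well and left 24 h. Compounds at various concentrations or 0.1% DMSO vehicle for 24 h. MTT added for 2 h at 37°C. Formazan read at 540 nm against untreated control. Run in triplicate, IC50 reported.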"}, "[3]": {"assay": "Antioxidant activity assessed as H2O2 scavenging by measuring remaining dithiothreitol level at 0.1 equivalent after 5 mins by 1H NMR spectroscopy relative to control", "assay_type": "functional", "outline": "as §1"}, "[4]": {"assay": "Antioxidant activity assessed as H2O2 scavenging by measuring remaining dithiothreitol level at 0.1 equivalent after 60 mins by 1H NMR spectroscopy relative to control", "assay_type": "functional", "outline": "as §1"}, "[5]": {"assay": "Antioxidant activity assessed as H2O2 scavenging by measuring remaining dithiothreitol level after 15 mins at 0.1 equivalent by 1H NMR spectroscopy relative to control", "assay_type": "functional", "outline": "as §1"}, "[6]": {"assay": "Antioxidant activity assessed as H2O2 scavenging by measuring remaining dithiothreitol level at 0.1 equivalent after 30 mins by 1H NMR spectroscopy relative to control", "assay_type": "functional", "outline": "as §1"}, "[7]": {"assay": "Cytotoxicity against human DU145 cells assessed as reduction in cell viability measured after 24 hrs by SRB assay", "assay_type": "functional, cell-based", "settings": "DU-145, 24 h", "outline": "(§2)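 DU-145 cells grown in MEM with 10% FBS, glutamine and pyruvate. PNT1A cells grown in RPMI 1640 with serum. Both seeded at 6.0 x 10^3 cells/well for 24 h, then treated 24 h with graded concentrations up to 40. Triplicate, IC50 calculated.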"}, "DU-145": {"test_system": "DU-145", "assay": "Inhibition of Akt-phosphorylation in human DU145 cells at 40 uM measured after 0.5 to 2 hrs by Western blot analysis", "assay_type": "cell-based", "outline": "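Cells treated with 40 μM compound for different times. Floating and attached cells lysed in Tris-HCl pH 7.5/NaCl/Triton X-100/SDS for 40 min on ice. Lysates run on 10–12% SDS-PAGE and blotted to PVDF. Primary antibody applied 1 h at room temperature, detection by ECL. p-Akt quantified by densitometry and normalised to β-actin.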"}, "[8]": {"assay": "Cytotoxicity against human PNT1A cells assessed as reduction in cell viability measured after 24 hrs by SRB assay", "assay_type": "toxicity, cell-based", "outline": "as §2"}, "[9]": {"assay": "Antiproliferative activity against human A549 cells", "assay_type": "functional, cell-based"}}, "note": "pIC50: −log10 of the molar value. Active and inactive are the calls of the source. No cut-off for these calls is given here."}
{"smiles": "O=C(NC1CCCCC1)c1ccccc1[Se][Se]c1ccccc1C(=O)NC1CCCCC1", "values": [{"measurement": "Activity", "setting": "[1]", "value": 92, "unit": "%"}, {"measurement": "pIC50", "setting": "[2]", "value": 4.05}, {"measurement": "Activity", "setting": "[3]", "value": 85, "unit": "%"}, {"measurement": "Activity", "setting": "[4]", "value": 54, "unit": "%"}, {"measurement": "Activity", "setting": "[5]", "value": 75, "unit": "%"}, {"measurement": "Activity", "setting": "[6]", "value": 65, "unit": "%"}, {"measurement": "pIC50", "setting": "[7]", "value": "< 4.40"}]}
{"smiles": "CC(C)CCn1[se]c2ccccc2c1=O", "values": [{"measurement": "inhibition", "setting": "DU-145", "value": "Active"}, {"measurement": "Activity", "setting": "[1]", "value": 77, "unit": "%"}, {"measurement": "pIC50", "setting": "[2]", "value": 4.54}, {"measurement": "Activity", "setting": "[3]", "value": 58, "unit": "%"}, {"measurement": "IC50 at 24 h", "setting": "[8]", "value": "> 40", "unit": "µM"}, {"measurement": "Activity", "setting": "[4]", "value": 13, "unit": "%"}, {"measurement": "Activity", "setting": "[5]", "value": 42, "unit": "%"}, {"measurement": "Activity", "setting": "[6]", "value": 28, "unit": "%"}, {"measurement": "pIC50", "setting": "[7]", "value": 4.52}]}
{"smiles": "C=CCNC(=O)c1ccccc1[Se][Se]c1ccccc1C(=O)NCC=C", "values": [{"measurement": "Activity", "setting": "[1]", "value": 59, "unit": "%"}, {"measurement": "pIC50", "setting": "[2]", "value": 3.90}, {"measurement": "Activity", "setting": "[3]", "value": 36, "unit": "%"}, {"measurement": "Activity", "setting": "[4]", "value": 0, "unit": "%"}, {"measurement": "Activity", "setting": "[5]", "value": 12, "unit": "%"}, {"measurement": "Activity", "setting": "[6]", "value": 0, "unit": "%"}, {"measurement": "pIC50", "setting": "[7]", "value": 4.69}]}
{"smiles": "CC(C)CCNC(=O)c1ccccc1[Se][Se]c1ccccc1C(=O)NCCC(C)C", "values": [{"measurement": "Activity", "setting": "[1]", "value": 65, "unit": "%"}, {"measurement": "pIC50", "setting": "[2]", "value": "< 3.30"}, {"measurement": "Activity", "setting": "[3]", "value": 49, "unit": "%"}, {"measurement": "Activity", "setting": "[4]", "value": 21, "unit": "%"}, {"measurement": "Activity", "setting": "[5]", "value": 38, "unit": "%"}, {"measurement": "Activity", "setting": "[6]", "value": 31, "unit": "%"}, {"measurement": "pIC50", "setting": "[7]", "value": "< 4.40"}]}
{"smiles": "CCCCn1[se]c2ccccc2c1=O", "values": [{"measurement": "Activity", "setting": "[1]", "value": 81, "unit": "%"}, {"measurement": "pIC50", "setting": "[2]", "value": 4.86}, {"measurement": "Activity", "setting": "[3]", "value": 59, "unit": "%"}, {"measurement": "IC50 at 24 h", "setting": "[8]", "value": "> 40", "unit": "µM"}, {"measurement": "Activity", "setting": "[4]", "value": 29, "unit": "%"}, {"measurement": "Activity", "setting": "[5]", "value": 41, "unit": "%"}, {"measurement": "Activity", "setting": "[6]", "value": 32, "unit": "%"}, {"measurement": "pIC50", "setting": "[7]", "value": 4.68}]}
{"smiles": "C=CCn1[se]c2ccccc2c1=O", "values": [{"measurement": "Activity", "setting": "[1]", "value": 76, "unit": "%"}, {"measurement": "pIC50", "setting": "[2]", "value": 4.59}, {"measurement": "Activity", "setting": "[3]", "value": 69, "unit": "%"}, {"measurement": "IC50 at 24 h", "setting": "[8]", "value": "> 40", "unit": "µM"}, {"measurement": "Activity", "setting": "[4]", "value": 41, "unit": "%"}, {"measurement": "Activity", "setting": "[5]", "value": 58, "unit": "%"}, {"measurement": "Activity", "setting": "[6]", "value": 53, "unit": "%"}, {"measurement": "pIC50", "setting": "[7]", "value": 4.99}]}
{"smiles": "CCCCNC(=O)c1ccccc1[Se][Se]c1ccccc1C(=O)NCCCC", "values": [{"measurement": "Activity", "setting": "[1]", "value": 93, "unit": "%"}, {"measurement": "pIC50", "setting": "[2]", "value": "< 3.30"}, {"measurement": "Activity", "setting": "[3]", "value": 88, "unit": "%"}, {"measurement": "Activity", "setting": "[4]", "value": 73, "unit": "%"}, {"measurement": "Activity", "setting": "[5]", "value": 82, "unit": "%"}, {"measurement": "Activity", "setting": "[6]", "value": 77, "unit": "%"}, {"measurement": "pIC50", "setting": "[7]", "value": "< 4.40"}]}
{"smiles": "O=c1c2ccccc2[se]n1C1CCCCC1", "values": [{"measurement": "inhibition", "setting": "DU-145", "value": "Active"}, {"measurement": "Activity", "setting": "[1]", "value": 75, "unit": "%"}, {"measurement": "pIC50", "setting": "[2]", "value": 5.14}, {"measurement": "Activity", "setting": "[3]", "value": 69, "unit": "%"}, {"measurement": "IC50 at 24 h", "setting": "[8]", "value": "> 40", "unit": "µM"}, {"measurement": "Activity", "setting": "[4]", "value": 44, "unit": "%"}, {"measurement": "Activity", "setting": "[5]", "value": 62, "unit": "%"}, {"measurement": "Activity", "setting": "[6]", "value": 55, "unit": "%"}, {"measurement": "pIC50", "setting": "[7]", "value": 5.24}]}
{"smiles": "Cn1[se]c2ccccc2c1=O", "values": [{"measurement": "Activity", "setting": "[1]", "value": 78, "unit": "%"}, {"measurement": "pIC50", "setting": "[2]", "value": 4.49}, {"measurement": "Activity", "setting": "[3]", "value": 65, "unit": "%"}, {"measurement": "IC50 at 24 h", "setting": "[8]", "value": "> 40", "unit": "µM"}, {"measurement": "Activity", "setting": "[4]", "value": 0, "unit": "%"}, {"measurement": "Activity", "setting": "[5]", "value": 35, "unit": "%"}, {"measurement": "Activity", "setting": "[6]", "value": 11, "unit": "%"}, {"measurement": "pIC50", "setting": "[7]", "value": 4.52}]}
{"smiles": "O=c1c2ccccc2[se]n1-c1ccccc1", "values": [{"measurement": "Activity", "setting": "[1]", "value": 84, "unit": "%"}, {"measurement": "Activity", "setting": "[3]", "value": 75, "unit": "%"}, {"measurement": "Activity", "setting": "[4]", "value": 52, "unit": "%"}, {"measurement": "Activity", "setting": "[5]", "value": 64, "unit": "%"}, {"measurement": "Activity", "setting": "[6]", "value": 58, "unit": "%"}]}
{"smiles": "O=C(O)c1ccc(NC(=O)c2ccccc2[Se][Se]c2ccccc2C(=O)Nc2ccc(C(=O)O)cc2)cc1", "values": [{"measurement": "pIC50", "setting": "[9]", "value": 4.70}]}
